{
  "source": "ChEMBL document CHEMBL1156035",
  "about": "“(3R,5S,7as)-(3,5-Bis(4-fluorophenyl)tetrahydro-1H-oxazolo[3,4-c]oxazol-7a-yl)methanol, a novel neuroprotective agent” (J Med Chem, 2009)",
  "key": {"[1]": {"species": "Bos taurus", "assay": "Displacement of [3H](3R,5S,7as)-(3,5-bis(4-fluorophenyl)tetrahydro-1H-oxazolo[3,4-c]oxazol-7a-yl)methanol from bovine microtubule at 40 uM", "procedure,_shortened": "(§1)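 Competitive binding: microtubules were formed from bovine brain microtubule protein (2 mg/mL) in PEM buffer with 0.5 mM GTP. Conditions were 100 μM tritiated compound with 0–40 μM paclitaxel, or 20 μM [3H]paclitaxel with 0–400 μM competitor, at 37 °C for 10 min. Pellets were spun at 100000g for 4 min, dissolved in 0.1 M NaOH, and radioactivity and protein were measured.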"}, "[2]": {"species": "Bos taurus", "assay": "Stabilization of bovine microtubule against cold-induced […] assessed as pelleted protein level at 20 uM by centrifugation assay"}, "[3]": {"species": "Bos taurus", "assay": "Induction of bovine tubulin assembly assessed as microtubule formation at 25 uM after 30 mins by DAPI staining-based fluorescence assay in absence of GTP", "procedure,_shortened": "(§2)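 DAPI fluorescence assembly assay: bovine brain microtubule protein (containing MAPs) at 2 mg/mL in PEM buffer (0.1 M PIPES, 1 mM MgSO4, 1 mM EGTA, pH 6.9), 4% DMSO and 10 μM DAPI, without GTP, with varying compound concentrations. Plates were incubated 30 min at 37 °C and fluorescence was read. Values were corrected for a no-compound control and expressed relative to the maximum given by 25 μM paclitaxel.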"}, "[4]": {"species": "Bos taurus", "assay": "Induction of bovine tubulin aggregation at 100 to 400 uM after 30 mins by electron microscopy"}, "[5]": {"assay": "Neuroprotective effect against beta-amyloid (25-35)-induced cell death in Sprague-Dawley rat cortical neuron treated 2 hrs before beta-amyloid (25-35) challenge measured after 48 hrs by propidium iodide staining-based fluorescence microscopy", "type": "functional", "details": "Cortical neurone", "procedure,_shortened": "(§3)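 Rat cortical neurons from embryonic day 18 Sprague–Dawley fetuses, plated on poly-D-lysine and kept serum-free in DMEM/F12 with N2, were used after 5 days. Compound (0.5–60 nM) was added about 2 h before 10 μM Aβ25–35 or Aβ1–42, preaggregated 24 h at 37 °C in Tris pH 7.4. Vehicle DMSO was ≤0.04%. After 48 h, cells were stained 30 min with 20 μM propidium iodide and 150 nM calcein-AM. Live and dead cells were counted in 6–12 fields from duplicate dishes across at least two preparations (about 1500 cells). Student's t test was used.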"}, "[6]": {"species": "Bos taurus", "assay": "Induction of bovine tubulin assembly assessed as microtubule formation at 100 to 400 uM after 30 mins by electron microscopy"}, "[7]": {"species": "Bos taurus", "assay": "Induction of bovine tubulin assembly assessed as microtubule formation at 200 to 400 uM after 30 mins by DAPI staining-based fluorescence assay in absence of GTP", "procedure,_shortened": "as §2"}, "[8]": {"species": "Bos taurus", "assay": "Stabilization of bovine microtubule against cold-induced […] assessed as pelleted protein level at 400 uM by centrifugation assay"}, "[9]": {"species": "Bos taurus", "assay": "Induction of bovine tubulin assembly assessed as formation of pelleted protein at 100 to 400 uM after 30 mins by centrifugation assay relative to paclitaxel in presence of GTP"}, "[10]": {"species": "Bos taurus", "assay": "Displacement of [3H]paclitaxel from bovine microtubule at 400 uM", "procedure,_shortened": "as §1"}, "[11]": {"test_system": "Cortical neurone", "assay": "Neuroprotective effect against paraquat-induced cell death in Sprague-Dawley rat cortical neuron at 100 nM treated 2 hrs before paraquat challenge measured after 48 hrs by propidium iodide staining-based fluorescence microscopy", "type": "functional"}, "[12]": {"test_system": "Cortical neurone", "assay": "Neuroprotective effect against H2O2-induced cell death in Sprague-Dawley rat cortical neuron at 100 nM treated 2 hrs before H2O2 challenge measured after 48 hrs by propidium iodide staining-based fluorescence microscopy", "type": "functional"}, "[13]": {"assay": "Apparent passive permeability from luminal to abluminal side of BBMEC at 10 uM up to 1.5 hrs", "type": "ADME, Bos taurus", "details": "cattle", "procedure,_shortened": "(§4)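 Bovine brain microvessel endothelial cell monolayers, confluent on 0.4 μm polycarbonate membranes coated with collagen and fibronectin, mounted in side-by-side diffusion chambers with PBSA. The donor side (luminal or abluminal) received 10 μM unlabeled compound plus trace tritiated compound. Receiver samples were taken at time points up to 90 min and counted by liquid scintillation.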"}, "[14]": {"species": "Bos taurus", "assay": "Induction of P-gp-mediated rhodamine 123 uptake in BBMEC at 1 to 50 uM", "procedure,_shortened": "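Primary bovine brain microvessel endothelial cells in 24-well plates were rinsed and equilibrated 10 min in warm PBSA. They were preincubated 30 min at 37 °C with compound at 1–50 μM, then given 5 μM rhodamine 123 for 2 h. Cells were rinsed with ice-cold PBS and lysed in 0.5% Triton X-100/0.2 M NaOH. Rhodamine 123 fluorescence was normalized to BCA protein. Cyclosporine A served as positive control.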"}, "[15]": {"test_system": "Cortical neurone", "assay": "Neuroprotective effect against staurosporine-induced cell death in Sprague-Dawley rat cortical neuron at 100 nM treated 2 hrs before staurosporine challenge measured after 48 hrs by propidium iodide staining-based fluorescence microscopy", "type": "functional"}, "[16]": {"test_system": "Cortical neurone", "assay": "Neuroprotective effect against beta-amyloid (1-42)-induced cell death in Sprague-Dawley rat cortical neuron at 0.5 to 60 nM treated 2 hrs before beta-amyloid (1-42) challenge measured after 48 hrs by propidium iodide staining-based fluorescence microscopy", "type": "functional", "procedure,_shortened": "as §3"}, "[17]": {"assay": "Apparent passive permeability from abluminal to luminal side of BBMEC at 10 uM up to 1.5 hrs", "type": "ADME, Bos taurus", "details": "cattle", "procedure,_shortened": "as §4"}, "[18]": {"test_system": "Cortical neurone", "assay": "Neuroprotective effect against thapsigargin-induced cell death in Sprague-Dawley rat cortical neuron at 100 nM treated 2 hrs before thapsigargin challenge measured after 48 hrs by propidium iodide staining-based fluorescence microscopy", "type": "functional"}, "[19]": {"species": "Bos taurus", "assay": "Induction of bovine tubulin assembly assessed as microtubule formation at 100 uM after 30 mins by DAPI staining-based fluorescence assay in absence of GTP", "procedure,_shortened": "as §2"}},
  "note": "Active and inactive are the calls of the source. No cut-off for these calls is given here.",
  "data": [
    {"compound": "CC(=O)O[C@H]1C(=O)[C@@]2(C)[C@H]([C@H](OC(=O)c3ccccc3)[C@]3(O)C[C@H](OC(=O)[C@H](O)[C@@H](NC(=O)c4ccccc4)c4ccccc4)C(C)=C1C3(C)C)[C@]1(OC(C)=O)CO[C@@H]1C[C@@H]2O", "values": [
      {"measurement": "Activity", "setting": "[1]", "result": 42, "unit": "%"},
      {"measurement": "Activity", "setting": "[2]", "result": 79, "unit": "%"},
      {"measurement": "Activity", "setting": "[3]", "result": 20, "unit": "%"}
    ]},
    {"compound": "OCC1(CO)COC(c2ccc(F)cc2)N1", "note": "(stereo not given)", "values": [
      {"measurement": "Activity", "setting": "[4]", "result": "Active"},
      {"measurement": "EC50", "setting": "[5]", "result": 0.04, "unit": "µM"},
      {"measurement": "Activity", "setting": "[6]", "result": "inactive"}
    ]},
    {"compound": "OCC12CO[C@H](c3ccc(F)cc3)N1[C@@H](c1ccc(F)cc1)OC2", "note": "(relative stereo)", "values": [
      {"measurement": "Activity", "setting": "[4]", "result": "Active"},
      {"measurement": "EC50", "setting": "[5]", "result": 0.05, "unit": "µM"},
      {"measurement": "Activity", "setting": "[6]", "result": "inactive"}
    ]},
    {"compound": "OC[C@]12CO[C@H](c3ccc(F)cc3)N1[C@H](c1ccc(F)cc1)OC2", "values": [
      {"measurement": "Activity", "setting": "[7]", "result": "inactive"},
      {"measurement": "Activity", "setting": "[8]", "result": 9, "unit": "%"},
      {"measurement": "Activity", "setting": "[9]", "result": 10, "unit": "%"},
      {"measurement": "Activity", "setting": "[10]", "result": 40, "unit": "%"},
      {"measurement": "Activity", "setting": "[11]", "result": "Active"},
      {"measurement": "Activity", "setting": "[12]", "result": "Active"},
      {"measurement": "Papp at 1.5 h, 10 µM", "setting": "[13]", "result": 286, "unit": "×10⁻⁶ cm/s"},
      {"measurement": "Activity", "setting": "[14]", "result": "inactive"},
      {"measurement": "Activity", "setting": "[15]", "result": "Active"},
      {"measurement": "Activity", "setting": "[16]", "result": "Active"},
      {"measurement": "Papp at 1.5 h, 10 µM", "setting": "[17]", "result": 244, "unit": "×10⁻⁶ cm/s"},
      {"measurement": "Activity", "setting": "[18]", "result": "Active"},
      {"measurement": "Activity", "setting": "[19]", "result": "Active"},
      {"measurement": "Activity", "setting": "[4]", "result": "Active"},
      {"measurement": "EC50", "setting": "[5]", "result": 0.005, "unit": "µM"},
      {"measurement": "Activity", "setting": "[6]", "result": "inactive"}
    ]}
  ]
}
